Redox H2O2 prof: compounds producing H2O2 with reducing agent – biochemical, NIH compound library profiling, artefact control for MLSCN library redox annotation, primary screen; AID 878; 200,000 tested, 0.03% active; DTT-dependent redox cycling H2O2, phenol red/HRP absorbance; 100% = 100 µM peroxide control, 0% = buffer; activation, % at 10 µM;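 active = activation of at least 50% relative to the plate's high and low controls in the primary single-dose screen; inactive = activation below 50%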;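 also: compound incubated with DTT at 0.8 mM final as the reducing agent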
T cruzi inh: T. cruzi replication inhibition | T. cruzi beta-gal in NIH3T3, luminescence, 90 h | inhibition, % (concentration not given with the values) | 300,000 tested, 1.4% active | AID 1885;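 active = mean inhibition across valid replicates above about 55%, limit read from the data; inconclusive = mean below that limit but half or more replicates reach it; inactive = mean below it, under half of replicates reach it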;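 also: signal also drops with host cell toxicity which is not excluded here; 0% = plate median of DMSO wells and 100% = zero luminescence signal; higher percent means less beta-gal luminescence so fewer parasites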
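System: NIH/3T3 fibroblasts plus reporter T. cruzi. Medium: DMEM plus 2% FBS. Probe or stimulus: 5000 reporter trypomastigotes per well. Compound: single 50 nL compound addition per well in DMSO. Incubation: co-culture of at least 90 h after 3 h attachment. Detection: GalScreen β-gal luminescence, detergent lysis, 60 min. Evaluation: parasite load inhibition, %.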
L major viab: inhibitors of Leishmania major promastigote growth; Leishmania major promastigotes, resazurin fluorescence viability; inhibition, % at 10 µM; 200,000 tested, 9% active; AID 1063; in the data active = inhibition above about 50%;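 also: promastigotes grown with compound for 44 hours at 28 °C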
MPTP inh: blocks calcium-induced mitochondrial swelling. AID 602449. isolated mouse mitochondria, Ca2+ swelling absorbance, 30 min. 360,000 tested, 1.4% active. inhibition, % at 10 µM;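 active = inhibition of 50% or more, scaled per plate between neutral and stimulator controls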;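 also: 0% = DMSO wells given calcium and 100% = 1 mM EGTA wells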
Lipid droplet: hepatic lipid droplet formation modulation. 240,000 tested, 0.4% active. AML12 mouse hepatocytes, oleate lipid droplets, BODIPY imaging. AID 1656. inhibition, % at 6.5 µM;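 active = lipid droplet intensity inhibited by at least 50%, with more than 500 cells counted; inconclusive = wells with under 300 cells, treated as cytotoxic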
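Assay system: AML12 hepatocytes (mouse) / Also added: 100 µM oleic acid challenge / Times: overnight treatment with compound plus oleate / Detection: high-content imaging of BODIPY-stained droplets and DAPI nuclei / Evaluation: % inhibition of lipid droplet signal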
* marks the source's active call; other numbers are inactive results; ? = inconclusive; . = no result given. Shown is part of a subset that was picked to be rich in hits.

SMILES	Redox H2O2 prof	T cruzi inh	L major viab	MPTP inh	Lipid droplet
CNS(=O)(=O)c1cc(Nc2ncnc3sccc23)ccc1C	.	6	.	0	.
Fc1ccccc1N1CCN(Cc2cccnc2)CC1	0	-9	-9	0	0
CC1(C)C(C=C(Cl)Cl)C1C(=O)N(Cc1cccc(Cl)c1)C1CCS(=O)(=O)C1 (configuration not stated)	0	-3	91*	2	-11
CCOC(=O)c1oc2ccc(S(=O)(=O)n3nc(-c4ccc(Cl)cc4)cc3N)cc2c1C	-1	33	98*	6	.
COCCN=C1N[C@@H](c2cccc(C(F)(F)F)c2)C(C(=O)OC)=C(C)N1Cc1ccccc1	.	26	.	0	-12
COc1cc(/C=N/NC(=O)c2cn(-c3cccc(C)n3)cn2)ccc1O	-1	-9	98*	0	-13
O=C(Cn1cnc([N+](=O)[O-])n1)NCc1ccccc1	-2	79*	26	-4	.
Cc1nc2cc(-c3ccccc3)nn2c(C)c1CCC(=O)N1CCN(c2ccccc2)CC1	-1	49	87*	-1	.
Cc1c(C(=O)NCc2ccccc2)c(-c2ccccc2)nn1-c1ccccc1	-12	21	86*	0	-9
O=C(CNC(=O)c1ccccn1)N/N=C/c1ccc2c(c1)OCO2	-2	10	63*	1	-3
O=C(Nc1cccnc1)c1ccc([N+](=O)[O-])s1	.	.	.	0	.
Cc1cccc(CN2CCN(C(=O)CCl)CC2)c1	0	7	100*	1	-4
Cc1[nH]c2ccccc2c1CN1CCC(Cc2ccccc2)CC1	-1	94*	100*	7	-12
O=C1/C(=C/c2ccc(Cl)cc2)NC(=S)N1Cc1cccnc1	-1	19	84*	1	11
CCOC(=O)[C@]12CCCC=C1N(Cc1ccc(Cl)cc1Cl)C(=O)[C@H](CC(=O)NCc1cccc3ccccc13)C2	.	.	.	-1	.
CCN1CCN(CCNC(=O)c2ccc(/C=C3/Sc4ccccc4N(Cc4cccc(Cl)c4)C3=O)cc2)CC1	1	61*	101*	-6	-7
O=C(Cc1cccc(NC(=O)C2CCCN(C(=O)C3CCC3)C2)c1)Nc1cccc(C(=O)N2CCCC2)c1 (configuration not stated)	.	.	.	0	.
Cc1cccc[n+]1CC(=O)c1ccc(NC(=O)c2ccccc2)cc1	.	-4	.	-1	-2
CCc1cccc(NS(=O)(=O)c2c(C)[nH]c(=O)[nH]c2=O)c1	.	-14	.	0	3
O=c1oc2ccccc2nc1/C=C(O)/C=C/c1ccc(F)cc1	0	-20	61*	-1	-1
Cc1ccc(-n2[nH]c(C)c(/C=N/c3ccccn3)c2=O)cc1	2	-12	-7	-1	.
Cc1ccc(NC(=O)CN2c3cccc4cccc(c34)S2(=O)=O)cc1S(=O)(=O)N1CCOCC1	0	0	96*	3	8
COc1ccc(Nc2ncnc3c2cnn3Cc2ccc(C)cc2)cc1	0	6	90*	0	-23
CCNC(=S)N/N=C/c1c(Cl)cccc1Cl	-1	-10	-4	2	11
S=C(Nc1cccc2ccccc12)NC1CCCCC1	0	0	99*	0	-38
SMILES	Redox H2O2 prof	T cruzi inh	L major viab	MPTP inh	Lipid droplet
CNC(=S)N1CCN(C(=O)c2ccco2)CC1	0	-10	75*	22	7
Cc1ccc(CN2CCN(Cc3nc(C(C)C)cs3)CC2CCO)cc1 (configuration not stated)	-1	46	74*	5	-8
CCC(C)(C)n1nnnc1C(c1ccc(O)c(OC)c1)N1CCc2ccccc2C1 (configuration not stated)	0	-1	1	-1	.
CC1CC1C(=O)Nc1nc(-c2cccs2)c(-c2cccs2)s1 (configuration not stated)	0	4	62*	2	8
CC1CCCN(c2ccc(C(=O)NCc3ccco3)cc2[N+](=O)[O-])C1 (configuration not stated)	.	21	73*	-2	-32
CCOC(=O)Cc1cc(=O)c2cc(C)ccc2[nH]1	.	-10	.	1	-5
Cc1noc(C)c1COc1cccc(C(=O)OC(C)C(=O)Nc2ccc3c(c2)OCO3)c1 (configuration not stated)	-2	-6	59*	4	-11
CC(=O)N1CCN(Cc2nc(C(c3ccccc3)c3ccccc3)no2)CC1	-1	-1	-1	-1	16
Cc1cc(C)cc(NS(=O)(=O)c2ccc(NC(=S)NC(=O)c3ccc(Br)o3)cc2)c1	0	.	95*	1	32
O=C(Nc1c(F)cccc1F)c1cnc(N2CCN(c3ccccn3)CC2)c2ccccc12	0	20	79*	3	32
CCOC(=O)C1CCN(Cc2ccccc2C)CC1	0	11	89*	0	-7
CCOc1ccc(S(=O)(=O)NCCC(=O)NC2CCCCC2)cc1	.	-11	.	-2	.
CN(Cc1cn(C)nc1-c1cccc(Cl)c1)Cc1nccn1C	.	-2	.	1	-8
CC(=O)C1=CCC(c2ccccc2)N(S(=O)(=O)c2ccc(Cl)cc2)C1 (configuration not stated)	.	.	.	1	.
Cc1cc(Nc2cccc([N+](=O)[O-])c2)c2cccc(C)c2n1	.	43	.	8	1
COc1cc(CNc2ccc(N3CCCC3)cc2)ccc1OCc1ccccc1F	1	.	2	2	-7
CCC(C)(C)n1nnnc1C(c1cccc(C#N)c1)N1CCN(c2cccc(C)c2C)CC1 (configuration not stated)	-1	-10	76*	2	.
CC(=O)c1cccc(NC(=O)Cc2ccc3c(c2)CCCC3)c1	-4	-5	81*	10	.
COc1ccccc1NC(=O)c1ccccc1S(=O)(=O)c1ccccc1[N+](=O)[O-]	0	-4	-3	0	3
c1ccc(-c2ccc(-c3cnc4n3CCCCC4)cc2)cc1	0	12	99*	1	5
COC(=O)c1ccc(NC(=O)COc2ccc(S(=O)(=O)NC(C)(C)C)cc2)cc1	-1	-7	-6	0	6
O=C(Cc1ccc(F)cc1)NCCS(=O)(=O)N1CCN(c2cccc(Cl)c2)CC1	.	-9	.	0	.
Oc1ccc(/C=N/Nc2cc(N3CCOCC3)nc(N3CCOCC3)n2)cc1O	0	6	-11	2	-7
COc1ccc2oc(=N)c(C(=O)Nc3ccccc3Cl)cc2c1	.	10	.	1	-1
CC1(C)Cc2ccccc2C(/C(=N\Nc2cccc(Cl)c2)C(N)=O)=N1	0	51	98*	7	27
O=C(OCCNc1nc(-c2ccccc2)nc2ccccc12)c1cccnc1	1	47	57*	1	0
Cc1ccsc1/C=C(\C(=O)c1ccc(OC(C)C)cc1)c1nc2ccccc2o1	2	68*	100*	1	-10
CN(CCOc1ccccc1)C(=O)c1cc([N+](=O)[O-])cc([N+](=O)[O-])c1	0	64*	26	0	0
CN(C)CCOc1ccc2c(c1)Sc1ccccc1CC2=O	0	46	100*	-1	-31
COc1ccc(Oc2cn[nH]c2-c2ccc(O)cc2O)cc1	0	10	58*	0	3

Bioassay records deposited in PubChem BioAssay by several laboratories.
